This is an account of results in ChEMBL document CHEMBL3526054, “Substituted imidazole of 5-fluoro-2-[4-[(2-phenyl-1H-imidazol-5-yl)methyl]-1-piperazinyl]pyrimidine Inactivates cytochrome P450 2D6 by protein adduction” (Drug Metab Dispos, 2011).

The structures appear in SMILES notation.

Series [1] addresses T1, Cytochrome P450 2D6 (Homo sapiens, UniProt P10635). In words: Partition ratio of […] assessed as number of molecules of compound metabolized per molecule of inactivated enzyme after 60 mins by HPLC analysis. It is filed as ADME. The following applies: recombinant enzyme, 1 h.
The target of series [2] is T2, CYP2D6 (Homo sapiens, UniProt P10635). In words: (§1) Inhibition of catalytic activity of recombinant human CYP2D6 expressed in Escherichia coli co-expressing P450 reductase assessed as hydroxybufuralol activity at 16 uM after <15 mins by HPLC analysis in presence of NADPH. In kind it is ADME. The following applies: probe bufuralol (hydroxybufuralol formation).
Series [3] addresses T2, CYP2D6. In words: Inhibition of catalytic activity of […] assessed as loss of native heme in hemochrome at 16 uM after <15 mins by HPLC analysis in presence of NADPH. In kind it is ADME.
The target in series [4] is T2, CYP2D6. The series can be described thus: Inhibition of catalytic activity of recombinant human CYP2D6 expressed in Escherichia coli co-expressing P450 reductase assessed as loss of native heme in hemochrome at 16 uM after <15 mins by hemochrome assay in presence of NADPH. In kind it is ADME. The method in brief: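 Purified CYP2D6 (1 μM) with 2 μM reductase, 30 μM dilauroyl-PC, catalase, SOD and 16 μM compound in 100 mM KPi pH 7.4, incubated 0–40 min with an NADPH-generating system. Controls lacked compound or NADPH system. Quenched in detergent buffer, then pyridine (22%) and NaOH (0.01 N, final) added. Dithionite-reduced spectrum 520–620 nm; heme from A557–A575 (32.4 mM⁻¹cm⁻¹), relative to time 0.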

Another series concerns the target Cytochrome P450 2C19 (Homo sapiens, UniProt P33261). In words: Drug metabolism assessed as CYP2C19 (unknown origin)-mediated retention time of metabolite by LC-MS/MS analysis in presence of NADPH. In kind it is ADME.
Series [5] deals with T1, Cytochrome P450 2D6. In words: Binding affinity to recombinant human CYP2D6 expressed in Escherichia coli co-expressing P450 reductase by spectral analysis. It is filed as ADME. To be noted: read-out: Ks. The method in brief:
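Purified recombinant CYP2D6 (from E. coli), 1 μM in 100 mM potassium phosphate pH 7.4, split between two cuvettes at room temperature. Ligand (0.05–16 μM, in water) titrated into the sample cuvette, solvent into the reference. Difference spectra recorded 350–500 nm. ΔA430–395 plotted against concentration. Ks obtained by nonlinear fit to the quadratic tight-binding equation.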

A further series has as its target Cytochrome P450 2C9 (Homo sapiens, UniProt P11712). In words: Drug metabolism assessed as CYP2C9 (unknown origin)-mediated retention time of metabolite by LC-MS/MS analysis in presence of NADPH. In kind it is ADME.
The target of series [6] is T1, Cytochrome P450 2D6. The series can be described thus: Covalent binding affinity to human CYP2D6 with P450 reductase assessed per nmol of enzyme after 60 mins by protein precipitation and scintillation counting analysis in absence of NADPH. The following applies: 1 h.
Series [7] concerns the target T1, Cytochrome P450 2D6. In words: Drug metabolism assessed as human CYP2D6 with P450 reductase-mediated retention time of metabolite by LC-MS/MS analysis in presence of NADPH. In kind it is ADME.
The target of series [8] is T1, Cytochrome P450 2D6. The series can be described thus: Inhibition of CYP2D6 (unknown origin). In kind it is ADME.
The target in series [9] is T2, CYP2D6. The series can be described thus: Inhibition of catalytic activity of recombinant human CYP2D6 expressed in Escherichia coli co-expressing P450 reductase assessed as loss of ability to bind CO at 16 uM after <15 mins by […] in presence of NADPH. It is filed as ADME. The method in brief:
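Purified CYP2D6 (1 μM) reconstituted with 2 μM P450 reductase, 30 μM dilauroyl-PC, catalase and SOD in 100 mM KPi pH 7.4, with 16 μM compound and an NADPH-generating system. Incubated up to 25 min. Controls lacked compound or NADPH system. Quenched with detergent buffer. Reduced-CO difference spectrum read 400–500 nm; P450 from A450–A475 (91 mM⁻¹cm⁻¹), expressed relative to time 0.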

Series [10] addresses T1, Cytochrome P450 2D6. In words: Covalent binding affinity to human CYP2D6 with P450 reductase assessed per nmol of enzyme after 60 mins by protein precipitation and scintillation counting analysis in presence of NADPH. The following applies: 1 h.
The target in series [11] is T1, Cytochrome P450 2D6. The series is described as §1. It is filed as ADME. To be noted: recombinant enzyme, 0.25 h, 16 µM.

T2 sequence (P10635 whole entry): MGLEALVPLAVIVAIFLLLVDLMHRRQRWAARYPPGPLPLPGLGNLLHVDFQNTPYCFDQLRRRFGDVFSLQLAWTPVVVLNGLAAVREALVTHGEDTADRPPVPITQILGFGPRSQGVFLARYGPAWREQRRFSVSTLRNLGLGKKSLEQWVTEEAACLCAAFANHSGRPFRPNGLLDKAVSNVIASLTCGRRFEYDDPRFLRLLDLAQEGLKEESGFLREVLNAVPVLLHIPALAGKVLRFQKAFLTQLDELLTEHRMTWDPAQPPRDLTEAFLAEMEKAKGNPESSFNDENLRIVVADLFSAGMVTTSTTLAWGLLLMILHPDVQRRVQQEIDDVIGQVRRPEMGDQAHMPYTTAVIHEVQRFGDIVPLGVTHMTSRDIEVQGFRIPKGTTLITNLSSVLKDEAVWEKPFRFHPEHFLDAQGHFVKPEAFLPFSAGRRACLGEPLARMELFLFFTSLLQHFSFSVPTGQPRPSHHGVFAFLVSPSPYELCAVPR
T1 sequence (P10635 whole entry): as above
Cytochrome P450 2C9, sequence (P11712 whole entry): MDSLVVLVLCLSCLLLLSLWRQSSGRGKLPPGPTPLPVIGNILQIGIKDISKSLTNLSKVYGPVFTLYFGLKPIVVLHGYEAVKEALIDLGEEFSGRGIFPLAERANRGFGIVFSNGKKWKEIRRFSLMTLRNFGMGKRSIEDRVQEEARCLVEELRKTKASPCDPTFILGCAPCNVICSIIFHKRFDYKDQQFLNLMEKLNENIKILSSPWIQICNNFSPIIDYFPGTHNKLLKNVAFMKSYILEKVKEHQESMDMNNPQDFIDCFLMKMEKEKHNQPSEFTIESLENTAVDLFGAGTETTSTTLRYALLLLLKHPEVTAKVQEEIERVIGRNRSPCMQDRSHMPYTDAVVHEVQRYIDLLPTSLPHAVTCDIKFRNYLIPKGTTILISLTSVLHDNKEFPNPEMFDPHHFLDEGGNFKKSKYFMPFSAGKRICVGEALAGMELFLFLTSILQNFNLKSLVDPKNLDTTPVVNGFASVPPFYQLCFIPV
Cytochrome P450 2C19, sequence (P33261 whole entry): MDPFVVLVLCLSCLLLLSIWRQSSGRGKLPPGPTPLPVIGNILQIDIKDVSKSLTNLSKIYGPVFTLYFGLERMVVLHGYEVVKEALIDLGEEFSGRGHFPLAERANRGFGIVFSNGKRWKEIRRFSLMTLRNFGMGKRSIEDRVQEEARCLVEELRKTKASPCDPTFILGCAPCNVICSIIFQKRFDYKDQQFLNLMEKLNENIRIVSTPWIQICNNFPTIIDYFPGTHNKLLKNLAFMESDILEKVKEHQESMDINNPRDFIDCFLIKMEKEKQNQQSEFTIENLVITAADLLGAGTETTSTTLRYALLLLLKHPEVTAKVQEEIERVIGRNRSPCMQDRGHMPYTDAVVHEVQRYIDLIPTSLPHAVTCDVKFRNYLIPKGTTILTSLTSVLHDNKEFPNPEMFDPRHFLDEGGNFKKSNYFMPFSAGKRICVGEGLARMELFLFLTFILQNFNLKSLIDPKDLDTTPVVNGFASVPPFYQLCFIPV

On to `CCc1nc(C)c(CN2CCN(c3cc(C(F)(F)F)ccn3)CC2)[nH]1`, for which, on Cytochrome P450 2D6 [1], the Ratio is reported as 99.

For orientation: inhibition means the change of the read-out against control, counted positive when it falls. Broadly, the Ki is the equilibrium dissociation constant of an inhibitor or competing ligand from its target. A high value points to lower affinity. Take `Fc1cnc(N2CCN(Cc3cnc(-c4ccccc4)[nH]3)CC2)nc1`: the inhibition at 0.25 h, 16 µM on CYP2D6 [2] was found to be 90%; at CYP2D6 [3], 25%; at CYP2D6 [4], 15%; on CYP2D6 [9] it was 25%. The Retention_time at Cytochrome P450 2C19, on Cytochrome P450 2C9 and at Cytochrome P450 2D6 [7] was 17 min each time. Besides, the Kd on Cytochrome P450 2D6 [5] came out at 390 nM. Further, on Cytochrome P450 2D6 [1], the Ratio was determined as 3. Also, the PB turned out to be 1.95 nmol on Cytochrome P450 2D6 [6] and 3.15 nmol on Cytochrome P450 2D6 [10]. This compound showed a Ki at Cytochrome P450 2D6 [8] of 550 nM.

Regarding `COc1ccc2c(c1)[C@]13CCCC[C@@H]1[C@H](C2)N(C)CC3` [DEXTROMETHORPHAN], the “inhibition (INH)” value at Cytochrome P450 2D6 [11] was “Active”.
